Records with an inconclusive call do not appear.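 How the source made its calls, unless noted: active means viability increase at or above a cutoff of the median across tested compounds plus 3 SD (cut at about 8.5% in these data, passing the limit was not always enough); inconclusive means some gains above the cutoff, reason not given; inactive means the rest.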
Assays:
[1] = OD615 S. cerevisiae growth inhibition, permissive medium, pilot counter-assay, permissive growth control for S. cerevisiae lifespan shortening project (AID 705;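 active means growth inhibition above 25% in both replicates, a cutoff set 3 SD above the mean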); details: OD615, 24 h, at 10 µM, hits give high values
Outline: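 assay system = Saccharomyces cerevisiae strain carrying genetically modified DeaD replicative-lifespan system | technique = absorbance (optical density) at 615 nm | buffer or medium = permissive raffinose/galactose medium | timing = cells pre-grown 4 h, then 24 h compound exposure, 30 °C humidified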

[2] = Restrictive medium S. cerevisiae growth inhibition, OD615, pilot screen of yeast lifespan reduction project, restrictive growth control (AID 706;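 active means growth inhibition above a set limit, 3 SD over mean compound inhibition, in both replicates, cut at about 43% in these data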;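 further: modified DeaD lifespan yeast strain shifted to restrictive glucose medium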); details: OD615, 48 h, at 10 µM, hits give high values
Outline: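 System: modified S. cerevisiae. Buffer or medium: CSMM-D glucose medium. Incubation: 4 h pre-growth plus 48 h compound exposure, 30 °C. Detection: absorbance (optical density) measured at 615 nm.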

[3] = viability gain of MRP-1-high H69AR cells under doxorubicin, pilot screen, MRP-1 activator project, CellTiter-Glo, duplicate (AID 807); details: H69AR viability with doxorubicin, CellTiter-Glo luminescence; at 10 µM; hits give high values;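 further: compound pretreatment 18-22 h then 72 h combined with doxorubicin; 0% = doxorubicin alone and 100% = vehicle without doxorubicin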
[4] = growth suppression of beta-catenin knockout HCT116, pilot screen, human colon tumor cells (AID 823;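 active means cell viability at or below a set limit in both duplicate runs, the limit being the all-compound median minus 4 SD, cut at about 23% in these data, passing the limit was not always enough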;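 further: 0% = wells killed by 20 µM Hyamine and 100% = untreated DMSO cell wells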); details: CellTiter-Glo, 60 h, at 10 µM, hits give low values
[5] = growth suppression of PTEN-deleted HCT116, pilot screen, cell-based, HCT116 clonal line, CellTiter-Glo (AID 824;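 active means viability at or below 27.92% in each of two runs, the all-compound median minus 4 SD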;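 further: 0% = 20 µM Hyamine control and 100% = vehicle cell control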); details: 60 h, at 10 µM, hits give low values
[6] = inhibitors of the yeast RAM network, pilot screen, dse1pr::URA3 reporter, 5-FOA selection (AID 869;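 active means inhibition over a set limit, the all-compound mean plus 3 SD, in both replicate runs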;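 further: 0% = DMSO wells with no growth and 100% = 10 µM 1-NA-PP1 with full growth; RAM network block rescues cells from 5-FOA so hits raise OD615 growth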); details: S. cerevisiae dse1pr::URA3 5-FOA growth, OD615, 2 d; at 10 µM; hits give high values; strain carries analog-sensitive mutant Cbk1 kinase
[7] = RAM signaling pathway blockade in yeast – S. cerevisiae, Pdr1DBD-CYC8 efflux-inhibited sensitized strain, primary screen (AID 1298;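 active means RAM network inhibition above 8.4% in each of two replicates, 3 SD over the compound average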;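 further: 0% = DMSO untreated cells without growth and 100% = 10 µM 1-NA-PP1 full growth; higher means more yeast growth rescued from 5-FOA killing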); details: S. cerevisiae cbk1-as DSE1-URA3 strain, 5-FOA growth OD615, 2 d; at 50 µM; hits give high values

Cn1c(NCCO)nc2c(c1=O)C1(CCCCC1)Cc1ccccc1-2
inactive: growth inhibition [1] -13.2% | growth inhibition [2] -9.4% | viability increase [3] -2.31% | viability [4] 84% | viability [5] 76% | inhibition [6] 2.31% | RAM network inhibition [7] 5%

Cn1c(CSc2nc3ccccc3s2)n[nH]c1=S
inactive: growth inhibition [1] -6.41% | growth inhibition [2] 1.9% | viability increase [3] -3.16% | viability [4] 96.9% | viability [5] 94.6% | inhibition [6] 0.23% | RAM network inhibition [7] 0.95%

Cc1cc(C)c(S(=O)(=O)N2CCN(C)CC2)c(C)c1
inactive: growth inhibition [1] -9.57% | growth inhibition [2] -13.9% | viability increase [3] 1.1% | viability [4] 101% | viability [5] 101% | inhibition [6] 0.885% | RAM network inhibition [7] 1.78%

O=C1CCCCCN1Cc1nnc(SCc2nc3ccccc3s2)n1-c1ccccn1
inactive: growth inhibition [1] -3.83% | growth inhibition [2] 19.8% | viability increase [3] -3.45% | viability [4] 91.7% | viability [5] 95% | inhibition [6] 1.07% | RAM network inhibition [7] 2.7%

O=C(C1CC(c2ccc(F)cc2)=NO1)N1CCN(c2ccccc2)CC1 (configuration not stated)
inactive: growth inhibition [1] 1.07% | growth inhibition [2] -3.47% | viability increase [3] -0.13% | viability [4] 99.1% | viability [5] 95.6% | inhibition [6] 1.23% | RAM network inhibition [7] 3.67%

O=c1oc2ccccc2n1CCCOc1ccccc1
inactive: growth inhibition [1] 1.24% | growth inhibition [2] -1.04% | viability increase [3] 1.28% | viability [4] 98.1% | viability [5] 96.5% | inhibition [6] 2.02% | RAM network inhibition [7] 1.62%

COc1cc2ccccc2cc1-c1nnc(COc2ccccc2)o1
inactive: growth inhibition [1] -8.96% | growth inhibition [2] -14.4% | viability increase [3] -2.61% | viability [4] 98.2% | viability [5] 83.4% | inhibition [6] 4% | RAM network inhibition [7] 2.39%

O=C(Nc1nnc(-c2ccc3c(c2)CCCC3)o1)C1COc2ccccc2O1 (configuration not stated)
inactive: growth inhibition [1] 5.39% | growth inhibition [2] 23% | viability increase [3] -2.7% | viability [4] 44.3% | viability [5] 51.1% | inhibition [6] 0.315% | RAM network inhibition [7] -1.78%

Cc1ccc(-c2nc(CS(=O)(=O)CC(=O)N3CCCCCC3)c(C)o2)cc1
inactive: growth inhibition [1] -2.76% | growth inhibition [2] 0.63% | viability increase [3] -1.22% | viability [4] 50% | viability [5] 70.6% | inhibition [6] 0.26% | RAM network inhibition [7] 4.22%

CC1(C)Cc2c(C#N)c(NC3CCCCC3)nc(-c3ccco3)c2CO1
inactive: growth inhibition [1] -15.4% | growth inhibition [2] -17.4% | viability increase [3] -6.33% | viability [4] 80.3% | viability [5] 76.3% | inhibition [6] 3.23% | RAM network inhibition [7] 0.53%

COc1ccc(-c2nnc(COc3ccc4ccccc4c3)o2)cc1OC
inactive: growth inhibition [1] -7.47% | growth inhibition [2] -22.7% | viability increase [3] -0.12% | viability [4] 99.7% | viability [5] 91.6% | inhibition [6] 1.22% | RAM network inhibition [7] 8.07%

Cn1ccnc1SC(=O)N1c2ccccc2Sc2ccccc21
inactive: growth inhibition [1] 0.525% | growth inhibition [2] 0.605% | viability increase [3] -0.9% | viability [4] 88.8% | viability [5] 91.4% | inhibition [6] 1.25% | RAM network inhibition [7] 3.37%

COC(=O)c1ccc(C2c3c(n[nH]c3C)C(=O)N2c2ccc(C)cc2)cc1 (configuration not stated)
inactive: growth inhibition [1] 10.6% | growth inhibition [2] -0.115% | viability increase [3] 0.79% | viability [4] 70.6% | viability [5] 86.4% | inhibition [6] 0.34% | RAM network inhibition [7] 0.36%

COc1ccc(C2N3CC4(C)CN2CC(C)(C3)C4O)cc1 (configuration not stated)
inactive: growth inhibition [1] -17.7% | growth inhibition [2] -6.65% | viability increase [3] 0.42% | viability [4] 106% | viability [5] 97.2% | inhibition [6] 1.22% | RAM network inhibition [7] -0.16%

O=C(CN1CCN(CC(=O)Nc2ccccn2)CC1)Nc1ccccn1
inactive: growth inhibition [1] -2.54% | growth inhibition [2] -0.335% | viability increase [3] -0.95% | viability [4] 98.6% | viability [5] 97.6% | inhibition [6] 0.705% | RAM network inhibition [7] 6.03%

O=C(NCC1CCCO1)c1ccc2nc(N3CCCCC3)sc2c1 (configuration not stated)
inactive: growth inhibition [1] -2.59% | growth inhibition [2] -4.53% | viability increase [3] -0.46% | viability [4] 102% | viability [5] 96.8% | inhibition [6] 2.37% | RAM network inhibition [7] 1.03%

CC(Oc1ccc(Cl)cc1Cl)c1nc(-c2ccccn2)no1 (configuration not stated)
inactive: growth inhibition [1] -3.06% | growth inhibition [2] 5.3% | viability increase [3] 1.23% | viability [4] 99.1% | viability [5] 87.7% | inhibition [6] 0.375% | RAM network inhibition [7] 2.34%

CC(=O)Nc1c(-c2ccccc2)nc2ncccn12
inactive: growth inhibition [1] -4.64% | growth inhibition [2] -5.57% | viability increase [3] -0.33% | viability [4] 108% | viability [5] 95.4% | inhibition [6] 2.77% | RAM network inhibition [7] 0.97%

Cc1ccccc1Cn1c(CN2CCN(C(=O)c3ccco3)CC2)nc2c1c(=O)n(C)c(=O)n2C
inactive: growth inhibition [1] 1.26% | growth inhibition [2] -4.52% | viability increase [3] -4.75% | viability [4] 94.1% | viability [5] 95.7% | inhibition [6] 0.335% | RAM network inhibition [7] 1.2%

O=C(CCCn1c(=O)[nH]c2ccccc2c1=O)N1CCN(c2ccccn2)CC1
inactive: growth inhibition [1] -3.37% | growth inhibition [2] -16.9% | viability increase [3] -3.43% | viability [4] 98.3% | viability [5] 96.2% | inhibition [6] 2.37% | RAM network inhibition [7] 3.32%

COc1ccc(N(CC(=O)Nc2ccc3c(c2)OCO3)S(C)(=O)=O)c(OC)c1
inactive: growth inhibition [1] -12.6% | growth inhibition [2] -4.5% | viability increase [3] -2.19% | viability [4] 97.9% | viability [5] 96.5% | inhibition [6] 1.41% | RAM network inhibition [7] 4.05%

COc1ccc(OC)c(C2CC(=O)N3CN(c4ccccc4)CSC3=C2C#N)c1 (configuration not stated)
inactive: growth inhibition [1] 0.46% | growth inhibition [2] 26.8% | viability increase [3] -4.09% | viability [4] 96.2% | viability [5] 94.5% | inhibition [6] 1.09% | RAM network inhibition [7] 0.06%

O=C(CCN1CCN(CCO)CC1)Nc1ccc(F)c(F)c1
inactive: growth inhibition [1] -1.65% | growth inhibition [2] -3.58% | viability increase [3] -2.29% | viability [4] 104% | viability [5] 101% | inhibition [6] 0.265% | RAM network inhibition [7] 2.01%

COc1ccc(CCNS(=O)(=O)c2ccc3c(c2)oc(=O)n3C)cc1OC
inactive: growth inhibition [1] -5.33% | growth inhibition [2] -1.19% | viability increase [3] -0.83% | viability [4] 105% | viability [5] 94.2% | inhibition [6] 2.37% | RAM network inhibition [7] 0.8%

Cc1ccc(S(=O)(=O)N2C(=S)SCC2(C)C)cc1
inactive: growth inhibition [1] -0.04% | growth inhibition [2] 14.3% | viability increase [3] -1.47% | viability [4] 91.9% | viability [5] 83.5% | inhibition [6] -1.13% | RAM network inhibition [7] 0.51%

Cc1nc2ccccc2c2oc(C(=O)NCc3ccc4c(c3)OCO4)cc12
inactive: growth inhibition [1] -5.28% | growth inhibition [2] -8.97% | viability increase [3] -0.55% | viability [4] 70.8% | viability [5] 80.8% | inhibition [6] 1.01% | RAM network inhibition [7] 5.03%

COc1cc(OC)cc(-c2nc(-c3ccc(Br)cc3)no2)c1
inactive: growth inhibition [1] -13.6% | growth inhibition [2] -13.2% | viability increase [3] 1.86% | viability [4] 94% | viability [5] 89.2% | inhibition [6] 3.5% | RAM network inhibition [7] 8.01%

CCOC(=O)c1[nH]c(C)c(C(=O)N(CC)CC)c1C
inactive: growth inhibition [1] -10.8% | growth inhibition [2] -5.69% | viability increase [3] 0.21% | viability [4] 97% | viability [5] 107% | inhibition [6] 1.27% | RAM network inhibition [7] -0.57%

CS(=O)(=O)N(CC(=O)NCc1ccco1)c1cc(C(F)(F)F)ccc1Cl
inactive: growth inhibition [1] 0.43% | growth inhibition [2] -4.23% | viability increase [3] -3.09% | viability [4] 99% | viability [5] 92.8% | inhibition [6] 0.68% | RAM network inhibition [7] 2.65%

O=C(NCc1ccccn1)c1cc2ccccn2n1
inactive: growth inhibition [1] -2.5% | growth inhibition [2] 0.82% | viability increase [3] -0.01% | viability [4] 104% | viability [5] 102% | inhibition [6] 0.245% | RAM network inhibition [7] 3.25%

CCOC(=O)N1CCN(c2c(NCc3ccccn3)c(=O)c2=O)CC1
inactive: growth inhibition [1] 8.16% | growth inhibition [2] 18.2% | viability increase [3] -1.44% | viability [4] 103% | viability [5] 96% | inhibition [6] 1.28% | RAM network inhibition [7] 1.45%

CN1CCN(S(=O)(=O)c2ccc(NC(=O)c3cccc(S(=O)(=O)N4CCCC4)c3)cc2)CC1
inactive: growth inhibition [1] -5.16% | growth inhibition [2] -5.09% | viability increase [3] -3.98% | viability [4] 89.2% | viability [5] 97.2% | inhibition [6] 2% | RAM network inhibition [7] 9.3%

CCC(C)(C(=O)NC1CCCCC1)N(Cc1ccco1)C(=O)CNC(=O)c1ccccc1 (configuration not stated)
inactive: growth inhibition [1] -14.3% | growth inhibition [2] -12.2% | viability increase [3] -3.39% | viability [4] 83.5% | viability [5] 90.1% | inhibition [6] 0.145% | RAM network inhibition [7] 6.49%

CC1CCc2nn(CC(=O)NCCCN3CCCCC3)cc2C1 (configuration not stated)
inactive: growth inhibition [1] -15.9% | growth inhibition [2] -10.3% | viability increase [3] -2.34% | viability [4] 105% | viability [5] 96.7% | inhibition [6] 1.18% | RAM network inhibition [7] 3.77%

CCCCOC(=O)C(C)Oc1ccc(=O)n(-c2ccccc2)n1 (configuration not stated)
inactive: growth inhibition [1] -4.39% | growth inhibition [2] -6.44% | viability increase [3] -1.41% | viability [4] 98% | viability [5] 88.4% | inhibition [6] 1.26% | RAM network inhibition [7] 2.76%

Cc1ccc(/C(O)=C2/C(=O)C(=O)N(CCN3CCOCC3)C2c2cccnc2)cc1 (configuration not stated)
inactive: growth inhibition [1] 6.32% | growth inhibition [2] 4.34% | viability increase [3] 0.49% | viability [4] 93.5% | viability [5] 102% | inhibition [6] -0.11% | RAM network inhibition [7] 0.7%

From PubChem BioAssay
